According to ChEMBL document CHEMBL4351026, “Antifungal activity, mode of action variability, and subcellular distribution of coumarin-based antifungal azoles” (Eur J Med Chem, 2019):
In brackets after ≈: the same amount, converted by molar mass. Activity calls are given as the source filed them. No cut-off for these calls is given here.

What was measured:
Candida albicans [1] = assay: Antifungal activity against Candida albicans ATCC 90028 assessed as reduction in fungal cell growth incubated for 24 hrs by MTT based broth double dilution method; type: functional; details: ATCC 90028, 24 h
How it was run: (§1)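 Broth double-dilution in Casitone broth. Starter cultures were grown 24 or 48 h at 37 °C, 5% CO₂, diluted 1:100, and added to serial two-fold dilutions at 64 to 0.007 µg/mL. Final inoculum was 5 x 10^4 to 5 x 10^5 CFU/mL; DMSO was 0.0012–1.3%. Plates were incubated at 37 °C, 5% CO₂, then MTT was added for 2 h. MIC followed CLSI M27-A3. Triplicates, two independent experiments.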

Candida albicans [2] = assay: Antifungal activity against Candida albicans P-87 assessed as reduction in fungal cell growth incubated for 24 hrs by MTT based broth double dilution method; type: functional; details: P-87, 24 h; how it was run: as §1
Candida albicans [3] = assay: Antifungal activity against Candida albicans SN152 assessed as reduction in fungal cell growth incubated for 24 hrs by MTT based broth double dilution method; type: functional; details: SN152, 24 h; how it was run: as §1
Nakaseomyces glabratus [4] = assay: Antifungal activity against Candida glabrata ATCC 66032 assessed as reduction in fungal cell growth incubated for 24 hrs by MTT based broth double dilution method; type: functional; details: ATCC 66032, 24 h; how it was run: as §1
Nakaseomyces glabratus [5] = assay: Antifungal activity against Candida glabrata ATCC 2001 assessed as reduction in fungal cell growth incubated for 24 hrs by MTT based broth double dilution method; type: functional; details: ATCC 2001, 24 h; how it was run: as §1
Nakaseomyces glabratus [6] = assay: Antifungal activity against Candida glabrata 192 assessed as reduction in fungal cell growth incubated for 24 hrs by MTT based broth double dilution method; type: functional; details: Nakaseomyces glabratus, 192, 24 h; how it was run: as §1
Candida parapsilosis [7] = assay: Antifungal activity against Candida parapsilosis ATCC 90018 assessed as reduction in fungal cell growth incubated for 24 hrs by MTT based broth double dilution method; type: functional; details: Lodderomyces parapsilosis, ATCC 90018, 24 h; how it was run: as §1
Candida parapsilosis [8] = assay: Antifungal activity against Candida parapsilosis ATCC 22019 assessed as reduction in fungal cell growth incubated for 24 hrs by MTT based broth double dilution method; type: functional; details: Lodderomyces parapsilosis, ATCC 22019, 24 h; how it was run: as §1
[9] = tested on: Meyerozyma guilliermondii; assay: Antifungal activity against Candida guilliermondii T-47 assessed as reduction in fungal cell growth incubated for 24 hrs by MTT based broth double dilution method; type: functional; details: T-47, 24 h; how it was run: as §1
Candida dubliniensis = assay: Antifungal activity against Candida dubliniensis T-99 assessed as reduction in fungal cell growth incubated for 24 hrs by MTT based broth double dilution method; type: functional; details: T-99, 24 h; how it was run: as §1
Candida albicans [10] = assay: Antifungal activity against Candida albicans ATCC 90028 assessed as reduction in fungal cell growth incubated for 48 hrs by MTT based broth double dilution method; type: functional; details: ATCC 90028, 48 h; how it was run: as §1
Candida albicans [11] = assay: Antifungal activity against Candida albicans SN152 assessed as reduction in fungal cell growth incubated for 48 hrs by MTT based broth double dilution method; type: functional; details: SN152, 48 h; how it was run: as §1
Nakaseomyces glabratus [12] = assay: Antifungal activity against Candida glabrata ATCC 66032 assessed as reduction in fungal cell growth incubated for 48 hrs by MTT based broth double dilution method; type: functional; details: ATCC 66032, 48 h; how it was run: as §1
Nakaseomyces glabratus [13] = assay: Antifungal activity against Candida glabrata 192 assessed as reduction in fungal cell growth incubated for 48 hrs by MTT based broth double dilution method; type: functional; details: Nakaseomyces glabratus, 192, 48 h; how it was run: as §1
Candida albicans [14] = assay: Antifungal activity against Candida albicans SN152 assessed as zone inhibition at 25 ug incubated for 24 hrs by disk diffusion method; type: functional, organism-based
How it was run: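 Strains were streaked on YPD agar and grown at 30 °C: 24 h for parental SN152, 48 h for the erg11ΔΔ erg3ΔΔ mutant. Colonies were suspended in PBS and adjusted to OD 0.02 (SN152) or 0.03 (mutant), then spread on Casitone plates. A 6-mm disk loaded with 25 µg compound was placed centrally. Plates were incubated at 30 °C and photographed after 24 h.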

Candida albicans [15] = assay: Antifungal activity against ERG11/ERG3 knocked out Candida albicans SN152 assessed as zone of inhibition at 25 ug […] by disk diffusion method; type: functional, organism-based

| Structure (SMILES) | MIC (Candida albicans [1]) | MIC (Candida albicans [2]) | MIC (Candida albicans [3]) | MIC (Nakaseomyces glabratus [4]) | MIC (Nakaseomyces glabratus [5]) | MIC (Nakaseomyces glabratus [6]) | MIC (Candida parapsilosis [7]) | MIC (Candida parapsilosis [8]) | MIC [9] | MIC (Candida dubliniensis) | MIC (Candida albicans [10]) | MIC (Candida albicans [11]) | MIC (Nakaseomyces glabratus [12]) | MIC (Nakaseomyces glabratus [13]) | inhibition zone (IZ) (Candida albicans [14]) | inhibition zone (IZ) (Candida albicans [15]) |
| --- | --- | --- | --- | --- | --- | --- | --- | --- | --- | --- | --- | --- | --- | --- | --- | --- |
| O=C(NCC(O)(Cn1cncn1)c1ccc(F)cc1F)c1cc2ccccc2[nH]c1=O (racemic) | 2 µg/mL (≈ 4.7 µM) | 1 µg/mL (≈ 2.35 µM) | 0.5 µg/mL (≈ 1.18 µM) | > 64 µg/mL | 64 µg/mL (≈ 150 µM) | 16 µg/mL (≈ 37.6 µM) | 2 µg/mL (≈ 4.7 µM) | 8 µg/mL (≈ 18.8 µM) | 8 µg/mL (≈ 18.8 µM) | 8 µg/mL (≈ 18.8 µM) |  |  |  |  |  |  |
| COc1ccc2cc(C(=O)NCC(O)(Cn3cncn3)c3ccc(F)cc3F)c(=O)[nH]c2c1 (racemic) | 1 µg/mL (≈ 2.2 µM) | 2 µg/mL (≈ 4.39 µM) | 4 µg/mL (≈ 8.78 µM) | > 64 µg/mL | > 64 µg/mL | > 64 µg/mL | 2 µg/mL (≈ 4.39 µM) | > 64 µg/mL | > 64 µg/mL | > 64 µg/mL |  |  |  |  |  |  |
| COc1ccc2cc(C(=O)NCC(O)(Cn3cncn3)c3ccc(F)cc3F)c(=O)oc2c1 (racemic) | 0.25 µg/mL (≈ 0.548 µM) | 0.125 µg/mL (≈ 0.274 µM) | 0.5 µg/mL (≈ 1.1 µM) | 32 µg/mL (≈ 70.1 µM) | 8 µg/mL (≈ 17.5 µM) | 4 µg/mL (≈ 8.76 µM) | 0.25 µg/mL (≈ 0.548 µM) | 2 µg/mL (≈ 4.38 µM) | 1 µg/mL (≈ 2.19 µM) | 4 µg/mL (≈ 8.76 µM) |  |  |  |  |  |  |
| CCC(C)n1ncn(-c2ccc(N3CCN(c4ccc(OCC5COC(Cn6cncn6)(c6ccc(Cl)cc6Cl)O5)cc4)CC3)cc2)c1=O (racemic) [ITRACONAZOLE] | 0.007 µg/mL (≈ 0.00992 µM) | 0.007 µg/mL (≈ 0.00992 µM) | 0.007 µg/mL (≈ 0.00992 µM) | 1 µg/mL (≈ 1.42 µM) | 1 µg/mL (≈ 1.42 µM) | 0.125 µg/mL (≈ 0.177 µM) | 0.007 µg/mL (≈ 0.00992 µM) | 0.03 µg/mL (≈ 0.0425 µM) | 0.03 µg/mL (≈ 0.0425 µM) | 0.06 µg/mL (≈ 0.085 µM) | 0.007 µg/mL (≈ 0.00992 µM) | 0.007 µg/mL (≈ 0.00992 µM) | > 64 µg/mL | 0.125 µg/mL (≈ 0.177 µM) |  |  |
| Clc1ccc(COC(Cn2ccnc2)c2ccc(Cl)cc2Cl)c(Cl)c1 (configuration not stated) [MICONAZOLE] | 0.007 µg/mL (≈ 0.0168 µM) | 0.007 µg/mL (≈ 0.0168 µM) | 0.007 µg/mL (≈ 0.0168 µM) | 2 µg/mL (≈ 4.81 µM) | 1 µg/mL (≈ 2.4 µM) | 0.06 µg/mL (≈ 0.144 µM) | 0.06 µg/mL (≈ 0.144 µM) | 0.003 µg/mL (≈ 0.00721 µM) | 0.06 µg/mL (≈ 0.144 µM) | 0.06 µg/mL (≈ 0.144 µM) | 0.015 µg/mL (≈ 0.036 µM) | 0.015 µg/mL (≈ 0.036 µM) | 4 µg/mL (≈ 9.61 µM) | 0.125 µg/mL (≈ 0.3 µM) | Active | Active |

Further compounds by falling MIC (Candida albicans [1]), results first:

| MIC (Candida albicans [1]) | MIC (Candida albicans [2]) | MIC (Candida albicans [3]) | MIC (Nakaseomyces glabratus [4]) | MIC (Nakaseomyces glabratus [5]) | MIC (Nakaseomyces glabratus [6]) | MIC (Candida parapsilosis [7]) | MIC (Candida parapsilosis [8]) | MIC [9] | MIC (Candida dubliniensis) | Structure (SMILES) | MIC (Candida albicans [10]) | MIC (Candida albicans [11]) | MIC (Nakaseomyces glabratus [12]) | MIC (Nakaseomyces glabratus [13]) | inhibition zone (IZ) (Candida albicans [14]) | inhibition zone (IZ) (Candida albicans [15]) |
| --- | --- | --- | --- | --- | --- | --- | --- | --- | --- | --- | --- | --- | --- | --- | --- | --- |
| 64 µg/mL (≈ 145 µM) | 64 µg/mL (≈ 145 µM) | > 64 µg/mL | > 64 µg/mL | 64 µg/mL (≈ 145 µM) | > 64 µg/mL | > 64 µg/mL | > 64 µg/mL | > 64 µg/mL | > 64 µg/mL | O=C(NCC(O)(Cn1cncn1)c1ccc(F)cc1F)c1cc2ccc(O)cc2oc1=O (racemic) |  |  |  |  |  |  |
| 1 µg/mL (≈ 2.17 µM) | 1 µg/mL (≈ 2.17 µM) | 0.5 µg/mL (≈ 1.09 µM) | 64 µg/mL (≈ 139 µM) | > 64 µg/mL | 16 µg/mL (≈ 34.8 µM) | 1 µg/mL (≈ 2.17 µM) | 8 µg/mL (≈ 17.4 µM) | 8 µg/mL (≈ 17.4 µM) | 8 µg/mL (≈ 17.4 µM) | O=C(NCC(O)(Cn1cncn1)c1ccc(F)cc1F)c1cc2ccc(Cl)cc2[nH]c1=O (racemic) |  |  |  |  |  |  |
| 0.25 µg/mL (≈ 0.586 µM) | 0.125 µg/mL (≈ 0.293 µM) | 0.25 µg/mL (≈ 0.586 µM) | 1 µg/mL (≈ 2.35 µM) | 4 µg/mL (≈ 9.38 µM) | 1 µg/mL (≈ 2.35 µM) | 0.25 µg/mL (≈ 0.586 µM) | 2 µg/mL (≈ 4.69 µM) | 1 µg/mL (≈ 2.35 µM) | 0.5 µg/mL (≈ 1.17 µM) | O=C(NCC(O)(Cn1cncn1)c1ccc(F)cc1F)c1cc2ccccc2oc1=O (racemic) |  |  |  |  |  |  |
| 0.007 µg/mL (≈ 0.0203 µM) | 0.007 µg/mL (≈ 0.0203 µM) | 0.007 µg/mL (≈ 0.0203 µM) |  | 0.5 µg/mL (≈ 1.45 µM) | 0.06 µg/mL (≈ 0.174 µM) | 0.007 µg/mL (≈ 0.0203 µM) | 0.007 µg/mL (≈ 0.0203 µM) | 0.007 µg/mL (≈ 0.0203 µM) | 0.007 µg/mL (≈ 0.0203 µM) | Clc1ccccc1C(c1ccccc1)(c1ccccc1)n1ccnc1 [CLOTRIMAZOLE] | 0.007 µg/mL (≈ 0.0203 µM) | 0.007 µg/mL (≈ 0.0203 µM) |  | 0.25 µg/mL (≈ 0.725 µM) |  |  |
